Source: PubChem
This is a sample that favours compounds with a hit; in the whole collection about 2.7% have one here.
CHO parental Ca – signal in parental CHO cells, OX1R antagonist counter-screen | hit rate 0.63% among 330,000 | inhibition, % at 5.6 µM | parental CHO-K1, ATP-induced calcium, Fluo-8 fluorescence;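 active means inhibition above that plate's mean sample inhibition plus 3 SD, cut at about 26% in these data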
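Test system: untransfected parental CHO cell line. Compound: one dose, 5.6 µM nominal. Detection: intracellular calcium via Fluo-8 no-wash fluorescent dye. Measure: % inhibition. Benchmarks: ATP-challenged DMSO wells low, unchallenged DMSO wells high.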
OX1R antag-1 – blocks the human orexin 1 receptor; hit rate 1.8% among 330,000; inhibition, % at 6.6 µM; O43613; OX1R-expressing cells, FRET antagonist read-out; in the data active means inhibition mostly above about 38%, no sharp cut-off; inactive means mostly below about 40%
OXTR agonist – activates the human oxytocin receptor; activation, % at 3 µM; CHO-OTR cells, Fluo-8 calcium fluorescence; normalized: DMSO 0%, oxytocin 100%; hit rate 0.32% among 320,000;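 active means activation above the mean of all tested compounds plus 3 SD, cutoff set per screening run, cut at about 20% in these data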;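 further: peak over basal fluorescence ratio from a 100 s FLIPR kinetic read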
OXTR potentiator – potentiates the human oxytocin receptor response | hit rate 0.061% among 320,000 | P30559 | CHO-OTR cells, Fluo-8 calcium fluorescence, potentiator mode; 0% = oxytocin EC15, 100% = EC100 | activation, % at 3 µM;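 active means activation above that plate's cutoff, the mean activation of tested compounds plus 3 SD, cut at about 6.6% in these data, passing the limit was not always enough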
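assay system = CHO-OTR cells, human receptor | schedule = compound 6 min at room temperature before oxytocin, 100 s read | detection = Fluo-8 intracellular calcium fluorescence, ex 470-495, em 515-575 nm | evaluation = normalized max/min fluorescence ratio, % activation | control set = EC15 oxytocin alone as 0%, 75 nM oxytocin (EC100) as 100%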
OX1R antag-2 – human HCRTR1 antagonism. CHO/OX1R cells, Fluo-8 calcium fluorescence, orexin A. hit rate 0.43% among 330,000. inhibition, % at 5 µM. AID 434989;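 active means inhibition above its plate's threshold, mean inhibition of all tested compounds on the plate plus 3 SD, cut at about 37% in these data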
V1R ag counter – activates human V1a receptor in oxytocin agonist counter-screen; P37288; CHO-V1R cells, Fluo-8 calcium fluorescence, agonist mode; 0% DMSO, 100% 3 nM vasopressin; activation, % at 3 µM; hit rate 0.25% among 320,000; AID 2797;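 active means activation above the mean activation of all tested compounds plus 3 SD, per screening run, cut at about 20% in these data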;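 further: signal is peak over basal fluorescence ratio across a 100 second FLIPR read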
Target sequence (P37288 whole entry, looked up): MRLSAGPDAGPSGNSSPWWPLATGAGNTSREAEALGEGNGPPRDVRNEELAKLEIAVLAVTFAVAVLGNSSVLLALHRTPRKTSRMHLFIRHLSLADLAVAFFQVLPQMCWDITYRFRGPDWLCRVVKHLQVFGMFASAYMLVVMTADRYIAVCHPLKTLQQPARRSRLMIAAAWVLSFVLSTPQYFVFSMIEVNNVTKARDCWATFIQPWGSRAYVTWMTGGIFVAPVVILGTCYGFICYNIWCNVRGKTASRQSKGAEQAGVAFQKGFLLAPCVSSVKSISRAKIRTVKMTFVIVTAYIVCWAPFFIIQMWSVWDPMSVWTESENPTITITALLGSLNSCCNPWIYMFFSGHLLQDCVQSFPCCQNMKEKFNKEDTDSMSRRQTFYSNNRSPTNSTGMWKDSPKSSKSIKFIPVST
Each line names hits and unclear results; the compound was inactive in the other large screens.

O=C(CCn1nc(-c2ccccc2)c2ccccc2c1=O)N1CCN(c2ccccc2)CC1	OX1R antag-1 62
COc1ccc(OC)c(NC(=O)CCc2c[nH]c3ccccc23)c1	none
COc1cc(C(=O)OCC(=O)c2cc(C)n(CC3CCCO3)c2C)ccc1OCC(=O)N1CCOCC1 (stereo unspecified)	none
COc1cccc(-c2nc(CS(=O)(=O)CC(=O)Nc3cccc(C(C)=O)c3)c(C)o2)c1	OX1R antag-1 47.9
COc1ccc(OC)c(NC(=O)C2CCCN(S(=O)(=O)c3cccc4nsnc34)C2)c1 (stereo unspecified)	none
CCN(CC)c1ccc(/C=C/c2cc(-c3ccccc3)c3ccccc3n2)cc1	CHO parental Ca 38
O=C(NCC1CCCO1)c1ccc(Br)c(S(=O)(=O)N2CCOCC2)c1 (stereo unspecified)	none
CCOC(=O)C1CCN(C(=O)c2ccc(OCC(=O)Nc3cccc(C(F)(F)F)c3)cc2)CC1	none
COc1cc(C(=O)OCC(=O)N2CCOCC2)c([N+](=O)[O-])cc1OC	none
COc1ccc(S(=O)(=O)NN(C)c2nc(C(F)(F)F)nc3ccccc23)cc1	OX1R antag-1 72
CC(C)N(Cc1nc(-c2ccccc2)no1)S(=O)(=O)c1ccccc1	CHO parental Ca 60
Cc1ccc(/C=N/Nc2nncn2N)cc1	OX1R antag-1 43.3
O=C(NCc1cccs1)C1CCN(S(=O)(=O)c2ccccc2F)CC1	none
COc1ccc(CC(=O)NC(=S)Nc2cccc(C)c2)cc1	OXTR agonist 26.1, V1R ag counter 26.5
COc1ccc(C(=O)Nc2cccc(NC(=O)c3cccs3)c2)cc1OC	OX1R antag-1 74.7
COc1ccccc1CCNC(=O)CNC(=O)Cc1cccc2ccccc12	none
C#CCOCCOCCOCCNc1nc(N2CCN(C(=O)CCCCCCCCCCNC(=O)[C@H]([C@@H](C)CC)n3cc(CCCCCN)nn3)CC2)nc(N2CCN(C(=O)CCCCCCCCCCNC(=O)[C@@H]([C@H](C)O)n3cc(C)nn3)CC2)n1	OXTR agonist 37.1, V1R ag counter 58.3
Cn1cc([N+](=O)[O-])c(C(=O)Nc2ccc(Br)cn2)n1	OX1R antag-1 50.1
CCOc1ccc(Oc2ccc(C(F)(F)F)cc2NC(=O)C2=COCCO2)cc1	none
CCN(CC)c1ccc(/C=N/NC(=O)c2cc(C)nc3ccccc23)cc1	none
O=[N+]([O-])c1ccc(S(=O)(=O)NCCc2cn3ccccc3n2)cc1	OX1R antag-1 42.4
COC(=O)N/N=C/c1ccc([N+](=O)[O-])o1	OX1R antag-1 56
COc1ccc2c(c1OC)C(=O)N1C(C(=O)O)Cc3c([nH]c4ccccc34)C21 (stereo unspecified)	OX1R antag-1 75
c1ccc(OCc2noc(CN3CCC(C4CCCCC4)C3)n2)cc1 (stereo unspecified)	none
COc1cc(CNCCc2ccccc2F)ccc1OCc1ccc(Cl)nc1	none
NC(=O)c1ccc(SCC(=O)OCC(=O)NC2CCCCCCC2)c([N+](=O)[O-])c1	OX1R antag-1 30
O=C(Nc1ccccc1O)c1ccc([N+](=O)[O-])cc1	OX1R antag-1 33
Cc1ccc(-n2nnnc2C(Cl)(Cl)c2nnnn2-c2ccc(C)cc2)cc1	CHO parental Ca 48, OX1R antag-2 55
COc1ccc([C@H]2CC(=O)C=C(c3ccc4c(c3)sc3ccccc34)C2)cc1	none
Cc1ccc([C@@H]2CC=C(C(=O)O)[C@H](c3ccccc3)N2S(=O)(=O)c2ccccc2C)cc1	OX1R antag-1 54
CCc1noc(C)c1C(=O)NCCN1C(=O)S/C(=C\c2ccc(OC)cc2)C1=O	OX1R antag-1 58
CCC(=O)N1CCc2cc(S(=O)(=O)NCCC(=O)N3CCN(c4cccc(C)c4)C(C)C3)ccc21 (stereo unspecified)	none
CCN(CC(=O)NCc1cccs1)C(=O)c1cccc(S(=O)(=O)Nc2ccc(C)cc2)c1	none
CCOc1ccc(NC(=O)C2CCCCN2S(=O)(=O)c2ccccc2)cc1 (stereo unspecified)	none
CCCOc1ccc2cc(C(=O)NCc3ccccc3)c(=O)oc2c1	none
CCOc1ccc(C(C(=O)NC2CCCC2)N(C(=O)c2snc(C(N)=O)c2N)c2cccc(O)c2)cc1 (stereo unspecified)	none
COc1cc(/C=N/NS(=O)(=O)c2ccc(C)c([N+](=O)[O-])c2)cc([N+](=O)[O-])c1O	none
Cc1c(-c2ccccc2)oc2c(C(=O)N3CCN(c4ccccc4F)CC3)cccc2c1=O	none
Cc1ccc(/C=N/NC(=O)c2nnn(-c3nonc3N)c2C(C)C)s1	none
